A short description of data set [1]: Cytotoxicity against human C8166 cells by MTT method. Type of data set: cell-based. The method in brief: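 C8166 cell proliferation measured by MTT, expressed as the concentration reducing proliferation by 50%. Values are means of two separate experiments.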
Data set [2] concerns the target T1, Human immunodeficiency virus type 1 integrase (Human immunodeficiency virus 1, UniProt Q7ZJM1). Description: Inhibition of HIV1 wild type integrase 3'-processing activity. In short, it runs like this: (§1)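 Wild-type integrase at 200 nM final was preincubated with inhibitor at 30 °C for 30 min. Buffer: 50 mM NaCl, 1 mM Hepes pH 7.5, 7.5 mM MnCl2, 0.1 mg/ml BSA, 10 mM 2-mercaptoethanol, 10% glycerol, 10% DMSO, 25 mM MOPS pH 7.2. Read-out was conversion of 21-mer DNA substrate to 19-mer (3'-processing) or to strand-transfer products. % inhibition was set against DNA-alone and DNA+IN controls. IC50 came from log concentration vs % inhibition.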

For data set [3], the target named is T1, Human immunodeficiency virus type 1 integrase. The data set can be described thus: Inhibition of HIV1 wild type integrase strand transfer activity. In short, it runs like this:
as §1

The test system of data set [4] is Human immunodeficiency virus 1. The data set can be described thus: Antiviral activity against HIV1 3B assessed as inhibition of virus-induced cytopathogenicity in human C8166 cells after 4 days by MTT assay. The class given is functional, organism-based. The note with it: Human immunodeficiency virus 1, 3B, C8166, 96 h. The method in brief: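 Protection of C8166 cells from HIV-1-induced cytopathogenicity, expressed as the 50% effective concentration. Values are means of two separate experiments.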

The nature of data set [5]: Therapeutic index, ratio of CC50 for human C8166 cells to EC50 for HIV1 3B. The class given is cell-based. The note with it: read-out: Ratio CC50/EC50. In short, it runs like this: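 Computed as CC50/EC50 from the C8166 MTT cytostatic and HIV-1 cytoprotection assays, each a mean of two separate experiments.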

Structures are written as SMILES.

T1 sequence (Q7ZJM1 whole entry): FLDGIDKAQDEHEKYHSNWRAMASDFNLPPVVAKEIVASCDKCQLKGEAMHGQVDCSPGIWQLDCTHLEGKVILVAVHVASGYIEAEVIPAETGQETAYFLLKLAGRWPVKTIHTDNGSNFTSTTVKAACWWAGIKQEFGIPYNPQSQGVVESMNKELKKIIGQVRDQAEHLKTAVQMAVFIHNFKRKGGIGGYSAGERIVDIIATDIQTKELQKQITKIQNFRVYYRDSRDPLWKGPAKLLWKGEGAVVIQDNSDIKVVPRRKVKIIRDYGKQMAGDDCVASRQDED

Turning to `O=C(O)c1cc(-c2ccc([N+](=O)[O-])cc2)on1`, in data set [1], the CC50 is more than 854 µM. In addition, the half-inhibitory concentration (IC50) was more than 100 µM in data set [2] and 97 µM in data set [3]. Further, the EC50 in data set [4] worked out at 199 µM. For the same compound, the selectivity ratio in data set [5] is more than 4.3.
The corresponding values for `O=C(O)c1cc(-c2cccc(OCc3ccccc3)c2)no1` are 282 µM, more than 100 µM, 81 µM, 7.2 µM and 39.2.
The corresponding values for `O=C(O)c1cc(-c2cccc(OCc3ccccc3)c2)[nH]n1` are 640 µM, more than 100 µM, 100 µM, 277 µM and 2.31.
For `O=C(O)c1cc(-c2ccc([N+](=O)[O-])cc2)[nH]n1`, the CC50 in data set [1] is more than 857 µM. The concentration for half-maximal inhibition (IC50) in data set [2] and in data set [3] was more than 100 µM in each case. Besides, the EC50 in data set [4] was 3.6 µM. In data set [5], the selectivity ratio is more than 238.
Turning to `COC(=O)c1cc(-c2ccc([N+](=O)[O-])cc2)[nH]n1`, the CC50 in data set [1] was more than 809 µM. Also, the 50% inhibitory concentration (IC50) in data set [2] and in data set [3] was more than 100 µM each time. Further, the concentration for a half-maximal effect (EC50) in data set [4] stood at 253 µM. The selectivity ratio in data set [5] is more than 3.2.
In data set [1], `O=C(O)c1cc(-c2cccc(OCc3ccccc3)c2)ns1` showed a 50% cytotoxic concentration (CC50) of 246 µM. Moreover, the IC50 in data set [2] and in data set [3] was more than 100 µM in each case. For the same compound, the concentration for a half-maximal effect (EC50) in data set [4] worked out at 51.7 µM. In addition, in data set [5], the selectivity ratio turned out to be 4.76.
For the compound `O=C(O)c1cc(-c2cccc(OCc3ccccc3)c2)on1`, the cytotoxic concentration (CC50) in data set [1] was found to be 206 µM. Besides, the half-maximal inhibitory concentration (IC50) in data set [2] was more than 100 µM; in data set [3] it was 68 µM. In addition, the EC50 in data set [4] amounted to 91 µM. For the same compound, the selectivity ratio in data set [5] was found to be 2.27.
In the same order, the values of `O=C(O)c1csnc1-c1cccc(OCc2ccccc2)c1` are more than 642 µM, more than 100 µM, more than 100 µM, 58 µM and more than 11.
In the same order, the values of `O=C(NO)c1cc(-c2cccc(OCc3ccccc3)c2)on1` are 136 µM, more than 100 µM, 27 µM, 62.8 µM and 2.17.

For the origin of these results see ChEMBL document CHEMBL1156559, “Efficient synthesis and utilization of phenyl-substituted heteroaromatic carboxylic acids as aryl diketo acid isosteres in the design of novel HIV-1 integrase inhibitors” (Bioorg Med Chem Lett, 2008).
